“And” between values parts separate entries of the source, which are not always exact repeats. Equal entries are not always repeated. Where two headings read alike, the source gives them in different places.
Columns and labels:
[1] = test system: Akt pS473 in LNCaP cells; test: Western blot of Akt pS473; format: cell-based; conditions: 5 μM, 4 h
[2] = test system: Akt pS473 in LNCaP/shPIK3CB#3 cells; test: Western blot of Akt pS473; format: cell-based; conditions: LNCaP/shPIK3CB#3, 5 μM, 4 h
[3] = aqueous solubility assay; format: physicochemical
[4] = target: p110α (Homo sapiens, UniProt P42336); test: cell lysate CETSA; format: binding
Sequence of p110α (P42336 whole entry): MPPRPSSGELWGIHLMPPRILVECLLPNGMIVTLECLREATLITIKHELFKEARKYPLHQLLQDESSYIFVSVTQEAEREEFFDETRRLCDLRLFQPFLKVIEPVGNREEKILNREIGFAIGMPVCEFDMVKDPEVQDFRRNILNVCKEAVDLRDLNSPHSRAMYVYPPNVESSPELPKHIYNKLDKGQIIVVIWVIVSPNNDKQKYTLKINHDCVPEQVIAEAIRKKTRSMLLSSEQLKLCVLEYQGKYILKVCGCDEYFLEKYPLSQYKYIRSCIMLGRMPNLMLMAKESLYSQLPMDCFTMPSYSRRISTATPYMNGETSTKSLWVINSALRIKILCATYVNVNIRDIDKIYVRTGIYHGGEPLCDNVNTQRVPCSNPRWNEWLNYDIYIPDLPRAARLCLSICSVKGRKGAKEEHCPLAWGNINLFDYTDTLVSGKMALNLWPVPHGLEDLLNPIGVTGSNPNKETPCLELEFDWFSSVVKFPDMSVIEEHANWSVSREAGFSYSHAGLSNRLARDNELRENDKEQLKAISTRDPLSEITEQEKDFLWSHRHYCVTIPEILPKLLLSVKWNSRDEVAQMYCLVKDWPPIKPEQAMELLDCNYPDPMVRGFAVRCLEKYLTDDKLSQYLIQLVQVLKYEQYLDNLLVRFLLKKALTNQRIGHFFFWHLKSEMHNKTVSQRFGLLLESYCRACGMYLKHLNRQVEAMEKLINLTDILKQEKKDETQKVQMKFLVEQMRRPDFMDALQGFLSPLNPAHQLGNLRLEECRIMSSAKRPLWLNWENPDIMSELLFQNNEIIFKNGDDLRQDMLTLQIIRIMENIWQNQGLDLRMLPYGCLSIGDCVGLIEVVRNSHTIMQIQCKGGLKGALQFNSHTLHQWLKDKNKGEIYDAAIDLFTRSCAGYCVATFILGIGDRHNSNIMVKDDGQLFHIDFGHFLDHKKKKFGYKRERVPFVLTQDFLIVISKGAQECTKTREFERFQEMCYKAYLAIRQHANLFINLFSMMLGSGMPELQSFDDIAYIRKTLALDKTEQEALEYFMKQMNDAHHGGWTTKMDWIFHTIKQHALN
In short: (§1)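 Exponentially grown PC-3 cells in RIPA with protease inhibitors were put through three liquid-nitrogen freeze-thaw cycles, then ultracentrifuged 20 min at 4°C. Soluble lysate was incubated with test compound (5 μM) or DMSO for 45 min at room temperature. Aliquots were heated 3 min at 37–69°C in 4°C steps, cooled 3 min, and spun. Supernatant was Western blotted. Bands were normalized to 0–100% and fitted with a Boltzmann sigmoid. ΔTm50 is the compound-minus-solvent temperature at 50% band loss. Three experiments.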

[5] = target: T1, p110β (Homo sapiens, UniProt P42338); test: cell lysate CETSA; format: binding
T1 sequence (P42338 whole entry): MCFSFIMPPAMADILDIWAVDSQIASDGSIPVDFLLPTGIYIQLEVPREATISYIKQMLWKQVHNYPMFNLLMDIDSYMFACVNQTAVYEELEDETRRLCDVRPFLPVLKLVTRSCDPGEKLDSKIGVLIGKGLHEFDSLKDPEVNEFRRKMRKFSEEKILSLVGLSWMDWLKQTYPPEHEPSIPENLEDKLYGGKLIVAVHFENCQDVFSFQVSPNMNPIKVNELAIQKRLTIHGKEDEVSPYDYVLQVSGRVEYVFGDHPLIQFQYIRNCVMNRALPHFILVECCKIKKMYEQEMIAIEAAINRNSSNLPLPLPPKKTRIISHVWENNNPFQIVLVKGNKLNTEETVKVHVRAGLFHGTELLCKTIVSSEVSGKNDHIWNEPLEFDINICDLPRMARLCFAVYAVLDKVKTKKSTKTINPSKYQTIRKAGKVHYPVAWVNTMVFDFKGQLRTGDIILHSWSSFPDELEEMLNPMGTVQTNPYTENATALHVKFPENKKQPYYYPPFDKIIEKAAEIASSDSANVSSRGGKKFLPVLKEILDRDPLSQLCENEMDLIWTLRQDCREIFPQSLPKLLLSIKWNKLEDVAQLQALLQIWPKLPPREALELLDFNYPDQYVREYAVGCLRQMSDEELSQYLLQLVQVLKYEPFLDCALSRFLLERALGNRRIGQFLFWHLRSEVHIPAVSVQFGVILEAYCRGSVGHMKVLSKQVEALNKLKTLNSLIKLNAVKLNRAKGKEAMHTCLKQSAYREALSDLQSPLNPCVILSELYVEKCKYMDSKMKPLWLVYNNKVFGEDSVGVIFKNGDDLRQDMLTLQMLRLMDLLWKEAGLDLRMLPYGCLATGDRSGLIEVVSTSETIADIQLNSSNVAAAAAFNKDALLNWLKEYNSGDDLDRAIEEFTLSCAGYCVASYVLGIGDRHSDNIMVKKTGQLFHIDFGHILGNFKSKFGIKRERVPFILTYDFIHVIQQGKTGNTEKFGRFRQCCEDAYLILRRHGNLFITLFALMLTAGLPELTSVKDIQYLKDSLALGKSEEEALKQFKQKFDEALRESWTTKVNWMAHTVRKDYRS
In short: as §1

[6] = target: p110γ (Homo sapiens, UniProt P48736); test: cell lysate CETSA; format: binding
Sequence of p110γ (P48736 whole entry): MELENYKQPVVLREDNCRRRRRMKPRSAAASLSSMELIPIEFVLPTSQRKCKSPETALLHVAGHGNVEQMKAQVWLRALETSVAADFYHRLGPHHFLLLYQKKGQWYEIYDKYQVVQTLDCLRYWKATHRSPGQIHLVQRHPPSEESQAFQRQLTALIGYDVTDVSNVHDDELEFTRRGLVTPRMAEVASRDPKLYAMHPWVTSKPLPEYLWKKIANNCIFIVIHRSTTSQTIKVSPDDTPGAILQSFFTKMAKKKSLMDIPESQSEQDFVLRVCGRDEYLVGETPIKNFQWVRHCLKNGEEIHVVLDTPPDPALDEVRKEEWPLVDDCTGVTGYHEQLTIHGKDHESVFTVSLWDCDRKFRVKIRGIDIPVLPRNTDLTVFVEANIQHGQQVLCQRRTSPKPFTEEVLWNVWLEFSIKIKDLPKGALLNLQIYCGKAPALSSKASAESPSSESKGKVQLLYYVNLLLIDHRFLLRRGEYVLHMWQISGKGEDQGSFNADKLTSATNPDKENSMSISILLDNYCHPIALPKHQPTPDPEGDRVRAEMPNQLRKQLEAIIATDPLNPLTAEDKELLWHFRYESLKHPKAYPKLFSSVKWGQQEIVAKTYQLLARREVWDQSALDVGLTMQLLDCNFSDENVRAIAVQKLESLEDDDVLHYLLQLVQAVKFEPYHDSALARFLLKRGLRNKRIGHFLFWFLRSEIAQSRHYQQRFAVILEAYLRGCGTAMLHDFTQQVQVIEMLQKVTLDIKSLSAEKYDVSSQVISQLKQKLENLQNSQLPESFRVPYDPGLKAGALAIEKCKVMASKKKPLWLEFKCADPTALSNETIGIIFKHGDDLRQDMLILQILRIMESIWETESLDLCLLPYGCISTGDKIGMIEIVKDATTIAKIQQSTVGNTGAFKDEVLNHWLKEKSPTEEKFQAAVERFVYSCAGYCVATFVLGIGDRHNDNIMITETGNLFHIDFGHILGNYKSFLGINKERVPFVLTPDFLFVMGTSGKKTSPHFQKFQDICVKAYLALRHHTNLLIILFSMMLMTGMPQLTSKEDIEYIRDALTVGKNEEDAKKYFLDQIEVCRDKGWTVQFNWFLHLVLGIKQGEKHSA
In short: as §1

[7] = target: VPS34 (Homo sapiens, UniProt Q8NEB9); test: cell lysate CETSA; format: binding
Sequence of VPS34 (Q8NEB9 whole entry): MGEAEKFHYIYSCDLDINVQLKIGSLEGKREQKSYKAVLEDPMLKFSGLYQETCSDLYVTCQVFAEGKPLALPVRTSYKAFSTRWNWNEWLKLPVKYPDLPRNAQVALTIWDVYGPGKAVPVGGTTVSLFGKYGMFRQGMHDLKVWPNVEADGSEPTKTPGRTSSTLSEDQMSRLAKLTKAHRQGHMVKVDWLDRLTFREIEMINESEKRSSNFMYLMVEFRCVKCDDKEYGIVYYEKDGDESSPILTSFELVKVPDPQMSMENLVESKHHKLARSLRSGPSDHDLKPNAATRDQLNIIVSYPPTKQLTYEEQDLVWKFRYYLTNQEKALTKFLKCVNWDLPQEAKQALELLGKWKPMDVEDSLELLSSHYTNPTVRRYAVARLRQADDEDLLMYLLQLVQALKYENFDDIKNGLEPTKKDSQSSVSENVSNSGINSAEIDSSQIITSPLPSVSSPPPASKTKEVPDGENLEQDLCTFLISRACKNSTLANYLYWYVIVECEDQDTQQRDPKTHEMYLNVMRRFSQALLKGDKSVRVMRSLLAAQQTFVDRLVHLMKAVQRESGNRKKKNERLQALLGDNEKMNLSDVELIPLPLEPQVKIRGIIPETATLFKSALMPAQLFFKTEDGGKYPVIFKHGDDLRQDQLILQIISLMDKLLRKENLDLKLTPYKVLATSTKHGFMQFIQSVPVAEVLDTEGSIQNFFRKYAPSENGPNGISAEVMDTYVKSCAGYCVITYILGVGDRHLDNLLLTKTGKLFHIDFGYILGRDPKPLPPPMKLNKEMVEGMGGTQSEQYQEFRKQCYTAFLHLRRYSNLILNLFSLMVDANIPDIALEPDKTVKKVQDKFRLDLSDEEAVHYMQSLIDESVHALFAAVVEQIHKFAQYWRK
In short: as §1

[8] = test system: Akt; test: cell lysate CETSA; format: binding; conditions: cell lysate (in vitro), PC-3, compound 5 μM
In short: as §1

[9] = target: T1, p110β; test: whole cell CETSA; format: cell-based; conditions: whole cell (in vivo), PC-3
In short: (§2)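 Intact PC-3 cells in regular media treated with test compound or solvent for 4 hrs, washed and collected in cold PBS. Aliquoted pellets heated 3 min at 37–69°C (4°C steps), cooled 2 min at room temperature, then iced. Lysed in RIPA by three liquid-nitrogen freeze-thaw cycles; soluble fraction Western blotted. Densities normalized 0–100%, Boltzmann sigmoid fit; ΔTm50 as compound vs solvent shift at 50% band loss.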

[10] = test system: Akt; test: whole cell CETSA; format: cell-based; conditions: whole cell (in vivo), PC-3
In short: as §2

[11] = target: human p110α/p85α (Homo sapiens, UniProt P42336); test: Kinase-Glo Plus luminescent kinase assay; format: biochemical; conditions: read-out: IC50 p110α; 2 μM ATP, 37°C, 2 h
Sequence of human p110α/p85α (P42336 whole entry): as the sequence (P42336 whole entry) above
Sequence of human p110α/p85α (P27986 whole entry partner): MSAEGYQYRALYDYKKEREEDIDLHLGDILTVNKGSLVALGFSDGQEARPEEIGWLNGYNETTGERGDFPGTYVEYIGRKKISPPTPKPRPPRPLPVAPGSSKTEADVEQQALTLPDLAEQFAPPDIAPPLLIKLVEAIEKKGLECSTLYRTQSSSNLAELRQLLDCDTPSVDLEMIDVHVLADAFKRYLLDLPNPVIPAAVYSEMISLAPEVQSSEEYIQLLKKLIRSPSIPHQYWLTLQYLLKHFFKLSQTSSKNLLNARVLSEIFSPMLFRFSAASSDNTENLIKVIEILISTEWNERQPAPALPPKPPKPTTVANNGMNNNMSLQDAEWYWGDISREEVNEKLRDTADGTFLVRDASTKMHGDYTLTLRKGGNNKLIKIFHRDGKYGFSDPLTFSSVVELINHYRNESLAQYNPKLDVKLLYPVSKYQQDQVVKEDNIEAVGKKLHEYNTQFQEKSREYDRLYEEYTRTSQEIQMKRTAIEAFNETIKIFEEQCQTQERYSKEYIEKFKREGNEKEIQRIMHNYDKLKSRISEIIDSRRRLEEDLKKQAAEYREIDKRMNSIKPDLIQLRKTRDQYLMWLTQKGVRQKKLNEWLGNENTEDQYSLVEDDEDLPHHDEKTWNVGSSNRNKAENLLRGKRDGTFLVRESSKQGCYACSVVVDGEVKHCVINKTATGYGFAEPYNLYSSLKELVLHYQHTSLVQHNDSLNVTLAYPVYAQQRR

[12] = target: human p110δ/p85α (Homo sapiens, UniProt O00329); test: Kinase-Glo Plus luminescent kinase assay; format: biochemical; conditions: read-out: IC50 p110δ; 2 μM ATP, 37°C, 2 h
[13] = test system: C4-2B cells; test: WST-8 cell growth inhibition; format: cell-based; conditions: read-out: Cell Growth Inhibition EC50 (95% CI)
In short: (§3)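 Cells seeded at 8,000 per well and grown 24 hrs, then exposed to increasing concentrations of test compound or solvent for 3 days. WST-8 reagent added for 2 hrs at 37°C and OD read at 450 nm. Growth inhibition taken as percentage of solvent control OD. EC50 from log concentration vs normalized response fit, variable slope. Three independent experiments.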

[14] = test system: C4-2B/MDV-R cells; test: WST-8 cell growth inhibition; format: cell-based; conditions: read-out: Cell Growth Inhibition EC50 (95% CI)
In short: as §3

[15] = test system: 22RV1 cells; test: WST-8 cell growth inhibition; format: cell-based; conditions: read-out: Cell Growth Inhibition EC50 (95% CI)
In short: as §3

[16] = test system: PC-3 cells; test: WST-8 cell growth inhibition; format: cell-based; conditions: read-out: Cell Growth Inhibition EC50 (95% CI)
In short: as §3

[17] = test system: C4-2B cells; test: flow cytometry cell cycle analysis; format: cell-based; conditions: 16 h after 10% FBS
In short: (§4)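 Cells serum-starved overnight to synchronise, pretreated 30 min with solvent or test compound, then stimulated with 10% FBS for 16 h. Cells trypsinized, fixed and stained with propidium iodide. Counted on a flow cytometer (FACS) and cell cycle phase distribution calculated. Mean and SEM from at least three repeated experiments.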

[18] = test system: C4-2B/MDV-R cells; test: flow cytometry cell cycle analysis; format: cell-based; conditions: 16 h after 10% FBS
In short: as §4

[19] = test system: Akt pS473 in C4-2B cells; test: Western blot of FBS-stimulated Akt pS473; format: cell-based; conditions: 5 μM
In short: (§5)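 Cells serum-starved overnight, pretreated with test compound, then given 10% FBS. Lysates made in RIPA buffer with protease inhibitor cocktail, equal protein run on SDS-PAGE and transferred to PVDF. Blocked in 10% nonfat milk 1 hr, primary antibody (Akt pS473) overnight at 4°C, HRP secondary, chemiluminescent detection. Actin used as loading control.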

[20] = test system: Akt pS473 in C4-2B/MDV-R cells; test: Western blot of FBS-stimulated Akt pS473; format: cell-based; conditions: 5 μM
In short: as §5

[21] = test system: cyclin D1, CDK6 and p27^kip1 in C4-2B cells; test: Western blot of G1 phase proteins; format: cell-based; conditions: 5 μM
In short: (§6)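 After overnight serum starvation, cells received a 30-min pretreatment with solvent or test compound (5 μM), were stimulated with 10% FBS and were harvested at several time points. Lysates (RIPA plus protease inhibitors) were immunoblotted on PVDF for cyclin D1, CDK6 and p27kip1, with chemiluminescent detection and actin as loading control.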

[22] = test system: cyclin D1, CDK6 and p27^kip1 in C4-2B/MDV-R cells; test: Western blot of G1 phase proteins; format: cell-based; conditions: 5 μM
In short: as §6

[23] = cell lysate (in vitro), PC-3, compound 5 μM

Cc1nc(NC(=O)N2CCC[C@H]2C(N)=O)sc1-c1ccnc(C(C)(C)C(F)(F)F)c1 [BYL719]
effect on Akt pS473 [1]: partial inhibitory effect

Cc1cc([C@@H](C)Nc2ccccc2C(=O)O)c2nc(N3CCOCC3)cc(=O)n2c1 [AZD6482]
effect on Akt pS473 [1]: completely abolished
effect on Akt pS473 [2]: only partially inhibited

Cc1cc(C(C)Nc2ccccc2)c2nc(N3CCOCC3)cc(=O)n2c1 (stereo not drawn) [TGX221]
Aqueous solubility [3]: < 1.0 mg/ml and <2.74 mM
ΔTm50 p110α [4, 23]: 1.57 °C
ΔTm50 p110β [5, 23]: 04.02 °C
ΔTm50 p110γ [6, 23]: 0.68 °C
ΔTm50 VPS34 [7, 23]: 0.42 °C
ΔTm50 Akt [8]: 1.49 °C
ΔTm50 p110β [9]: 1.72 °C
ΔTm50 Akt [10]: 1.18 °C
IC50 [11]: 2.09 µM
IC50 [12]: 0.374 µM
EC50 ([13]; C4-2B, 3 days): 22.6 µM
EC50 ([14]; C4-2B/MDV-R, 3 days): 31.3 µM
EC50 ([15]; 22RV1, 3 days): 17.6 µM
EC50 ([16]; PC-3, 3 days): 7.43 µM
effect on Akt pS473 [1]: partial inhibitory effect
effect on Akt pS473 [2]: lost their inhibitory effect
cell cycle distribution (G0/G1 and S-phase) [17]: significantly increased G0/G1 population accompanied with a large reduction of S-phase cells
cell cycle distribution (G0/G1 and S-phase) [18]: significantly increased G0/G1 population accompanied with a large reduction of S-phase cells

Nc1cc(C(F)(F)F)c(-c2cc(N3CCOCC3)nc(N3CCOCC3)n2)cn1 [BKM120]
effect on Akt pS473 [1]: completely abolished
effect on Akt pS473 [2]: retained their full capacity

C[C@@H](Nc1cc(F)cc(F)c1)c1cc(C(=O)N(C)C)cc2c(=O)cc(N3CCOCC3)oc12 [AZD8186]
effect on Akt pS473 [1]: completely abolished
effect on Akt pS473 [2]: only partially inhibited

CC(CC(C(N)=O)(c1ccccc1)c1ccccc1)N(C)C (stereo not drawn) [BL139]
solubility ([3]; aqueous): 37400 µg/mL and 99200 µM
ΔTm at 5 µM ([4]; human, 0.75 h, read-out: ΔTm50 p110α): 1.51 °C
ΔTm at 5 µM ([5]; human, 0.75 h, read-out: ΔTm50 p110β): 12.4 °C
ΔTm at 5 µM ([6]; human, 0.75 h, read-out: ΔTm50 p110γ): 0.84 °C
ΔTm at 5 µM ([7]; human, 0.75 h, read-out: ΔTm50 VPS34): 0.14 °C
ΔTm50 Akt [8]: 2.44 °C
ΔTm50 p110β ([9]; 240 min): 5.78 °C
ΔTm50 Akt [10]: 2.60 °C

O=c1[nH]c2ccccc2n1C1CCN(Cc2ccc(-c3nc4cc5[nH]cnc5cc4nc3-c3ccccc3)cc2)CC1 [AKT-i8]
effect on Akt pS473 [1]: completely abolished
effect on Akt pS473 [2]: retained their full capacity

CNC(=O)c1ccc(N2C(=S)N(c3ccc(C#N)c(C(F)(F)F)c3)C(=O)C2(C)C)cc1F [MDV3100]
effect on FBS-stimulated Akt pS473 levels [19]: enhanced

Cc1c(Cn2c(C)nc3c(C(=O)O)cc(N4CCOCC4)cc32)cccc1C(F)(F)F [GSK2636771]
EC50 ([13]; 72 h): 28.9 µM
EC50 ([14]; 72 h): 42.3 µM
EC50 ([15]; Homo sapiens, 22Rv1, 72 h): 26.1 µM
EC50 ([16]; Homo sapiens, PC-3, 72 h): 14.5 µM
effect on Akt pS473 [1]: partial inhibitory effect
effect on Akt pS473 [2]: lost their inhibitory effect
effect on FBS-stimulated Akt pS473 levels [19]: abolished
effect on FBS-stimulated Akt pS473 levels [20]: only partially suppressed
cell cycle distribution (G0/G1 and S-phase) [17]: significantly increased G0/G1 population accompanied with a large reduction of S-phase cells
cell cycle distribution (G0/G1 and S-phase) [18]: significantly increased G0/G1 population accompanied with a large reduction of S-phase cells
CDK6 protein levels [21]: no obvious alteration
FBS-induced increase of cyclin D1 protein levels [21]: largely suppressed
p27^kip1 protein levels [21]: largely elevated
CDK6 protein levels [22]: no obvious alteration
FBS-induced increase of cyclin D1 protein levels [22]: largely suppressed

Reference: paper PMC5527967 (The Prostate, 2017)
